Measurements gathered from unrelated publications.
Compare with care: the assays were run in different laboratories.
FLT3 F691L/ITD: Receptor-type tyrosine-protein kinase FLT3 (FLT3, Homo sapiens, UniProt P36888, F691L/ITD)
FLT3 D835H: Receptor-type tyrosine-protein kinase FLT3 (FLT3, Homo sapiens, UniProt P36888, D835H)
FLT3: Receptor-type tyrosine-protein kinase FLT3 (FLT3, Homo sapiens, UniProt P36888)
FLT3 D835Y: Receptor-type tyrosine-protein kinase FLT3 (FLT3, Homo sapiens, UniProt P36888, D835Y)
FLT3 R834Q: Receptor-type tyrosine-protein kinase FLT3 (FLT3, Homo sapiens, UniProt P36888, R834Q)
FLT3 K663Q: Receptor-type tyrosine-protein kinase FLT3 (FLT3, Homo sapiens, UniProt P36888, K663Q)
FLT3 D835V: Receptor-type tyrosine-protein kinase FLT3 (FLT3, Homo sapiens, UniProt P36888, D835V)
FLT3 autoinhibited: Receptor-type tyrosine-protein kinase FLT3, autoinhibited (FLT3, Homo sapiens, UniProt P36888)
FLT3 N841I: Receptor-type tyrosine-protein kinase FLT3 (FLT3, Homo sapiens, UniProt P36888, N841I)

O=C(c1ccc(Nc2ncc(Cl)c(-c3cc4ccccc4s3)n2)cc1)N1CCC(N2CCCC2)CC1
remaining binding (FLT3 F691L/ITD; binding, competition with immobilised ligand; 1 µM): 2.7%

CN1CCN(c2ccc(Nc3nccc(-c4cccc([N+](=O)[O-])c4)n3)cc2C(F)(F)F)CC1
remaining binding (FLT3 D835H; binding; 10 µM): 1.1%

O=C(Nc1c[nH]nc1C(=O)NC1CCNCC1)c1cc(F)cc(F)c1
remaining binding (FLT3; binding, competition with immobilised ligand; 1 µM): 100%

N[C@@H]1CCN(c2nccc(-c3cnn4ncccc34)n2)C1
remaining binding (FLT3 D835Y; binding; 1 µM): 97%

O=C(NCCCN1CCOCC1)c1ccc(Nc2nccc(-c3cc4ccccc4s3)n2)cc1
remaining binding (FLT3 R834Q; binding, competition with immobilised ligand; 1 µM): 43%

NS(=O)(=O)c1cc(NC(=O)C2(c3ccccc3Cl)CC2)ccc1Oc1cccc(Cl)c1
remaining binding (FLT3 K663Q; cell-free assay, competition with immobilised ligand; 1 µM): 100%

CN(C)c1nccc(-c2cnc3ncccn23)n1
remaining binding (FLT3 D835V; binding; 1 µM): 68%

COc1ncc2cc3ccccc3nc2c1C#N
remaining binding (FLT3 D835Y; cell-free assay, competition with immobilised ligand; 5 µM): 92%

O=C(Nc1cnc(Oc2ccc(F)cc2)nc1)N1CCc2ncccc2[C@@H]1c1ccc(F)cc1
remaining binding (FLT3 autoinhibited; cell-free assay, competition with immobilised ligand; 1 µM): 90%

O=C(NCC1CCOCC1)c1n[nH]cc1NC(=O)c1c(F)cccc1F
remaining binding (FLT3 D835Y; binding, competition with immobilised ligand; 1 µM): 89%

C[C@@H]1CCN(c2nccc(-c3cnn4ncccc34)n2)C1
remaining binding (FLT3 R834Q; binding; 1 µM): 71%

CN1CCN(c2ccc(Nc3nccc(-c4ccccc4)n3)cc2C(F)(F)F)CC1
remaining binding (FLT3 D835Y; binding; 10 µM): 1.3%

O=C(NC1CCC1)c1ccc2nc(-c3cccc(NS(=O)(=O)NCCN4CCCCC4)c3)cn2c1
remaining binding (Receptor-type tyrosine-protein kinase FLT3 (FLT3, Homo sapiens, UniProt P36888, ITD); cell-free assay, competition with immobilised ligand; 10 µM): 100%

C[C@@H](c1ccc(-n2cnc3c(N)ncnc32)cc1)N1CCc2nn(C)c(Cc3ccccc3)c2C1=O
remaining binding (FLT3 K663Q; binding, competition with immobilised ligand; 0.1 µM): 77%

O=C(c1ccc(Nc2ncc(Cl)c(-c3ccc(Cl)s3)n2)cc1)N1CCC(N2CCCC2)CC1
remaining binding (FLT3 D835H; binding, competition with immobilised ligand; 1 µM): 2.3%

C=CC(=O)N1CCC(C(=O)NCC(=O)N2CCN(c3nc(-c4cnc(N)nc4C(F)F)nc(N4CCOCC4)n3)CC2)CC1
remaining binding (FLT3 D835V; binding, competition with immobilised ligand; 1 µM): 61%

CC(C)(C)c1ccc(-c2nc(CBr)nn2-c2cccc(O)c2)cc1
remaining binding (FLT3; cell-free assay, competition with immobilised ligand; 10 µM): 82%

Cc1cnc(Nc2ccc(C(=O)N3CCC(N4CCCC4)CC3)cc2)nc1-c1cc2ccccc2s1
remaining binding (FLT3 autoinhibited; binding, competition with immobilised ligand; 1 µM): 9.5%

Nc1ncc2c(n1)-c1c([nH]c3ccc(C#CC4CC4)cc13)CCCC2
remaining binding (FLT3 R834Q; binding, competition with immobilised ligand; 1 µM): 79%

O=C(NCCCN1CCOCC1)c1ccc(Nc2ncc(Cl)c(-c3ccc(Cl)s3)n2)cc1
remaining binding (FLT3 autoinhibited; binding, competition with immobilised ligand; 1 µM): 5.5%

c1cnn2ncc(-c3ccnc(N4CCC45COC5)n3)c2c1
remaining binding (FLT3 D835V; binding; 1 µM): 20%

CC1=C(C#N)C(c2ccc3c(c2)c(NC(=O)c2ccccc2C)nn3C)C(C#N)=C(C)N1
remaining binding (FLT3 N841I; cell-free assay, competition with immobilised ligand; 1 µM): 74%

F[C@@H]1CCN(c2nccc(-c3cnn4ncccc34)n2)C1
remaining binding (FLT3 R834Q; binding; 1 µM): 100%

CNC(=O)[C@@H]1CC[C@@H](n2c(-c3ccc4cnccc4c3)nc3ccc(C(=O)NCc4cccc(C(N)=O)c4)cc32)C1
remaining binding (FLT3 N841I; binding, competition with immobilised ligand; 1 µM): 100%

c1cncc(-c2cccc(Nc3nccc(NC4CCCCC4)n3)c2)c1
remaining binding (FLT3 D835Y; binding, competition with immobilised ligand; 10 µM): 1.4%

C[C@H](c1ccc(F)cc1)N(Cc1cccc(C(=O)O)c1)C(=O)c1cnc2ccccc2c1
remaining binding (FLT3 D835V; cell-free assay, competition with immobilised ligand; 1 µM): 98%

CCN1CCN(Cc2ccc(C(=O)Nc3ccc(C)c(Oc4ccc5c(c4)CC(=O)N5)c3)cc2C(F)(F)F)CC1
remaining binding (FLT3 autoinhibited; binding, competition with immobilised ligand; 1 µM): 100%

O=C(c1ccc(Nc2nccc(-c3cc4ccccc4s3)n2)cc1)N1CCC(N2CCCC2)CC1
remaining binding (FLT3 R834Q; binding, competition with immobilised ligand; 1 µM): 30%

CC1CCCN1c1nccc(-c2cnn3ncccc23)n1 (stereo not shown)
remaining binding (FLT3 D835Y; binding; 1 µM): 100%

Cc1nc(N2CC[C@@H](O)C2)ncc1-c1cc(C(F)(F)F)cc2[nH]ncc12
remaining binding (FLT3 F691L/ITD; binding, competition with immobilised ligand; 1 µM): 69%

CN(c1nccc(-c2cnn3ncccc23)n1)C1CC1
remaining binding (FLT3 K663Q; binding; 1 µM): 83%

Cc1noc([C@H]2C[C@@H](c3ccc(C(F)(F)F)cc3)CN(C(=O)N3CCS(=O)(=O)C3)C2)n1
remaining binding (FLT3 R834Q; cell-free assay, competition with immobilised ligand; 1 µM): 91%

COc1cnc(Nc2cccc(S(N)(=O)=O)c2)nc1N1CCN(c2ccccc2)C(=O)C1
remaining binding (FLT3 K663Q; binding, competition with immobilised ligand; 1 µM): 87%

O=C(NCc1ncc(C(F)(F)F)cc1Cl)c1ccc2c(c1)C1(CCS(=O)(=O)CC1)[C@H](C1CC1)N2S(=O)(=O)c1ccc(F)cc1
remaining binding (FLT3 R834Q; cell-free assay, competition with immobilised ligand; 1 µM): 90%

COc1cnc(Nc2cccc(S(N)(=O)=O)c2)nc1N1CCN(c2ccccc2)CC1
remaining binding (FLT3; binding, competition with immobilised ligand; 1 µM): 36%

COc1ccnn2ncc(-c3ccnc(N(C)C)n3)c12
remaining binding (FLT3 R834Q; binding; 1 µM): 87%

O=c1nc(-c2ccccn2)sc2ccccc12
remaining binding (FLT3; binding, competition with immobilised ligand; 1 µM): 93%
